Screening results (PubChem BioAssay)
Compounds with a hit are over-represented: about 3.7% of the library has one in this group of screens.
MDM2 E3 inh: Mdm2 E3 ligase (human) inhibition. Q00987. cell-based MDM2 ubiquitination luciferase reporter, 2 h; 0 = plate control, 100 = twice control, blank-subtracted. signal enhancement, % at 5 µM. hit rate 0.11% among 210,000;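 active = signal enhancement of 30% or more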;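 also: luminescence tracks abundance of the self-degrading MDM2-luciferase fusion protein; higher signal means inhibition of MDM2 E3 ligase activity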
Target sequence (Q00987 whole entry, looked up, the tested form may be a part): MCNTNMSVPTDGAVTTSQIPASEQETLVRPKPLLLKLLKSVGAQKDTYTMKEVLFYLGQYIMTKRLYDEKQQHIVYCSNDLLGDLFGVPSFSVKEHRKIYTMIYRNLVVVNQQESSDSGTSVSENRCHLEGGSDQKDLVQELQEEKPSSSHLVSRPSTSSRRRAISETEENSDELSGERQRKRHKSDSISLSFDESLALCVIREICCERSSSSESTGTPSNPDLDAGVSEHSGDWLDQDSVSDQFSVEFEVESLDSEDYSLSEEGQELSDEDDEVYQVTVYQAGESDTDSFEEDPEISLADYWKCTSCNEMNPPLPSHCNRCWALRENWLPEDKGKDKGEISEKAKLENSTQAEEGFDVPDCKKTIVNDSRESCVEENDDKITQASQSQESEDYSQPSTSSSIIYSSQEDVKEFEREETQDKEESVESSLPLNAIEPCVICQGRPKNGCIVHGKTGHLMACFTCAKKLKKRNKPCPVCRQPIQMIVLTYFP
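Test system: mammalian cells stably expressing self-ubiquitinating, self-degrading MDM2 E3–luciferase fusion; Amount: 2000 cells in each well; Medium: DMEM; Schedule: 4 h settle plus 2 h compound, 37 °C; Technique: SteadyLite luciferase luminescence after 15 min room-temperature reagent incubation; Benchmarks: plate control and blank wells.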
PKD1 inh: inhibitors of human PKD1 kinase | hit rate 0.056% among 200,000 | PKD1 kinase fluorescence polarization assay | Q15139 | inhibition, % (test concentration not listed) | AID 797; in the data active = inhibition above about 50%
ROMK mod: modulators of human ROMK potassium channel | P48048 | Tet-inducible ROMK, thallium flux fluorescence; actives lie on both sides | B-score at 10 µM | hit rate 2% among 130,000 | AID 1918;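 active = signal ratio slope over the read window, or its plate-corrected B-score, at least 3 SD from the plate mean, either direction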;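 also: B-score of the F/F0 ratio slope over 7 to 12 s after thallium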
Arbovirus anti: antivirals against arbovirus infection | inhibition, % at 10 µM | arbovirus infection cell-based antiviral screen | hit rate 0.37% among 200,000; in the data active = inhibition above about 30%
Cl transport mod: modulates chloride dependent transport by human KCC2; Q9H2X9; KCC2 cells, thallium flux FluoZin-2 fluorescence; B-score of Tl+ flux slope (higher = more flux/activation; lower = inhibition) at 10 µM; hit rate 2.2% among 190,000; AID 1456;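 active = thallium flux slope and its plate-corrected score both differing from the plate sample mean at a set confidence after two filtering rounds, in either direction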;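 also: slope of fluorescence scaled to starting intensity during 10 to 20 s after thallium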
m-calpain inh: inhibitors of pig calpain II; purified calpain II, fluorogenic peptide substrate, 30 min; inhibition, % at 16 µM; hit rate 0.37% among 220,000; AID 1236;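 active = inhibition above about 50%, limit read from the data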
KCC2 secondary: confirmation of human KCC2 transport modulators; normalised thallium flux (F/F0 slope) at 10 µM; HEK293-KCC2, thallium flux, FluoZin2 fluorescence; hits give high values; hit rate 15% among 3,700; AID 1713; shares compounds with Cl transport mod;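 active = thallium flux slope above the same plate's solvent-only control mean plus 3 SD; inconclusive = the two replicate wells disagree; inactive = no significant difference from solvent-only control wells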
KCC2 bumet counter: thallium flux despite bumetanide block in KCC2 cells, secondary assay 3; shares compounds with Cl transport mod; HEK293-KCC2 + bumetanide/ouabain, thallium flux FluoZin2; hits give high values; normalized thallium flux at 10 µM; hit rate 49% among 3,700; AID 1714;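 active = thallium entry rate above the same plate's blocked-transporter control wells by more than 3 SD; inconclusive = the two repeat wells disagree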;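 also: raw slope of fluorescence over initial fluorescence between 10 and 20 s after thallium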
KCC2 sec2: confirmation of human KCC2 transport modulators; shares compounds with Cl transport mod; HEK293-KCC2, thallium flux FluoZin2 fluorescence; actives lie on both sides; F/F0 rise rate, 10–20 s post-thallium; normalized thallium flux at 10 µM; hit rate 23% among 3,700; AID 1715;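 active = thallium flux slope more than 3 SD above or below the plate's solvent-only control mean, mostly below; inconclusive = the two repeat wells disagreed; inactive = no significant shift from solvent-only controls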
HEK293 Tl flux: counter-screen for KCC2 modulators: effect in parental HEK293 cells; thallium flux FluoZin2, ouabain; baseline-ratio fluorescence slope, 10–20 s after thallium; thallium flux rate (normalised fluorescence) at 10 µM; shares compounds with Cl transport mod; hit rate 46% among 3,700;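 active = thallium flux rate significantly above the same plate's solvent-only control wells, beyond their mean plus 3 SD; inconclusive = the two replicate wells gave conflicting results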
KCC2 ouabain: KCC2 (human) modulation, ouabain retest. raw Tl+ flux slope (below DMSO = inhibition, above = activation) at 10 µM. hit rate 48% among 3,700. HEK293-KCC2, thallium flux FluoZin2 fluorescence; bidirectional: low = inhibitor, high = activator. shares compounds with Cl transport mod;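 active = thallium flux slope beyond 3 SD from same-plate DMSO control mean in most replicates, usually higher, sometimes lower; inconclusive = repeat tests gave conflicting results; inactive = no significant difference from controls in most replicates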;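 also: slope of initial-normalized fluorescence between seconds 10 and 20 after thallium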
HEK counter2: parental HEK flux effect, counter-screen 2. shares compounds with Cl transport mod. hit rate 33% among 3,700. HEK293 parental, thallium flux FluoZin-2 fluorescence slope. thallium flux slope at 10 µM;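 active = thallium flux slope above the same plate's solvent-control mean plus 3 SD in both duplicate wells; inconclusive = duplicate wells that disagreed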;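 also: run without ouabain in cells lacking the KCC2 cotransporter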
A number is an active result; . = inactive; ? = inconclusive; / = no result shown.

SMILES	MDM2 E3 inh	PKD1 inh	ROMK mod	Arbovirus anti	Cl transport mod	m-calpain inh	KCC2 secondary	KCC2 bumet counter	KCC2 sec2	HEK293 Tl flux	KCC2 ouabain	HEK counter2
O=C(NNC(=O)c1sccc1-n1cccc1)c1ccc(F)cc1	.	.	.	.	/	.	.	0.017	.	?	0.026	.
CN(C)c1ncc(S(=O)(=O)c2ccccc2)c(-c2ccc(Cl)cc2Cl)n1	.	.	/	.	-5.73	.	.	.	.	.	.	.
O=c1c2ccccc2nc(-c2ccc(Cl)c(Cl)c2)n1O	.	.	.	.	34.8	.	0.0181	0.114	?	0.0625	0.0829	0.0228
CCOC(=O)c1sc(-c2cccc(C(F)(F)F)c2)nc1O	.	/	/	/	8.14	.	.	0.015	.	0.012	?	0.0135
C/C(=N\NC(=O)CCc1ccccc1)C1C(=O)c2ccccc2C1=O	.	.	.	.	.	.	/	/	/	/	/	/
N=C(c1cccc([N+](=O)[O-])c1)N1CCCCC1	.	.	.	.	.	.	/	/	/	/	/	/
CNC(=O)c1ccc(NC(=O)/C=C/c2cccc(F)c2)cc1	.	.	.	.	.	.	/	/	/	/	/	/
COc1ccc(CNC(=O)CN(c2ccccc2)S(=O)(=O)N(C)C)cc1	.	.	.	.	.	.	/	/	/	/	/	/
Cc1cc2nc(-c3ccc4c(c3)CCC4)ccn2n1	.	.	.	.	.	.	/	/	/	/	/	/
O=C(NCCCCc1ccccc1)C1CC(c2cccc(F)c2)=NO1 (stereo unspecified)	.	/	/	/	-2.72	.	.	.	0.0251	.	.	.
Cc1ccc(C2=NN(C(=O)CCC(=O)O)C(c3cccs3)C2)cc1 (stereo unspecified)	.	/	.	/	.	.	/	/	/	/	/	/
CC1CCCC(C)N1C(=O)CSc1nnc(-c2c[nH]c3ccccc23)o1 (stereo unspecified)	.	.	.	.	/	.	/	/	/	/	/	/
CCn1c(O)c(N=NC(=O)CNc2ccc(C)cc2)c2ccccc21	.	.	.	.	.	.	/	/	/	/	/	/
Cc1onc(-c2c(Cl)cccc2Cl)c1C(=O)NC(=S)N1CCOCC1	.	/	/	/	8.6	.	0.011	0.019	.	0.012	?	.
O=C(O)CSc1cccc[n+]1[O-]	.	.	.	.	.	.	/	/	/	/	/	/
COc1ccc(/C=C2/CCc3ccccc3C2=O)cc1OC	.	.	.	.	.	.	/	/	/	/	/	/
O=C(COC(=O)CCC(=O)c1cccs1)NCc1ccccc1	.	.	/	.	.	.	/	/	/	/	/	/
Cc1c(N2C(=O)/C(=C\c3ccccc3O)SC2=S)c(=O)n(-c2ccccc2)n1C	.	/	/	/	52	.	0.027	0.062	0.068	0.068	0.063	0.064
Cc1ccc(Cn2nnc3c(=O)[nH]c(C4CCN(S(=O)(=O)c5ccc(C)cc5)CC4)nc32)cc1	.	.	.	.	/	.	.	.	.	.	.	.
COC(=O)c1cnn(-c2ccc(F)cc2F)c1/C=N/NC(=S)NC(C)(C)C	.	/	.	/	7.82	.	.	0.0512	.	0.0167	.	?
CSc1nnc(CNS(=O)(=O)c2ccc(Cl)cc2)n1C	.	.	.	.	.	.	/	/	/	/	/	/
CC(C)Oc1ccccc1OCCCOc1cccc2cccnc12	.	.	.	.	-3.8	.	.	.	?	.	0.017	.
O=C(c1ccc2c3n(nc2c1)-c1ccc(Cl)cc1CO3)N1CCCCC1	.	/	/	/	-2.2	.	.	.	?	.	?	.
CSc1nc(N(C)CCO)c2sc3nc(-c4ccco4)c4c(c3c2n1)CCC4	.	.	/	.	.	.	/	/	/	/	/	/
COc1ccc(C(=O)OC(C(=O)c2ccccc2)c2ccccc2)cc1 (stereo unspecified)	.	.	/	.	.	.	/	/	/	/	/	/
SMILES	MDM2 E3 inh	PKD1 inh	ROMK mod	Arbovirus anti	Cl transport mod	m-calpain inh	KCC2 secondary	KCC2 bumet counter	KCC2 sec2	HEK293 Tl flux	KCC2 ouabain	HEK counter2
O=C1/C(=C/c2ccc([N+](=O)[O-])cc2)C=C(c2ccccc2)N1c1ccc(O)cc1	.	.	.	.	.	.	/	/	/	/	/	/
CCCC(=O)Nc1ccc(NC(=S)NC(=O)c2cccs2)cc1	.	.	/	.	/	.	/	/	/	/	/	/
C=CCN1C(=O)N(/C=C/C)c2cccc3cccc1c23	.	.	.	.	7.6	.	.	.	.	0.0057	.	.
FC(F)(F)c1ccccc1NC(=S)Nc1cccc(Cl)c1	.	.	.	.	.	.	/	/	/	/	/	/
CCOc1cc(/C=C/c2nc3cc(C)c(C)cc3s2)ccc1OCC(=O)N1CCOCC1	.	.	/	.	.	.	/	/	/	/	/	/
C/C(=N\NC(=O)CSCc1ccccc1Cl)c1cc(O)ccc1O	.	.	.	.	.	.	/	/	/	/	/	/
CCN(CC)C(=S)NC(=O)C12CC3CC(CC(C3)C1)C2	.	.	.	.	20.1	.	.	0.0549	0.042	0.0284	0.0428	0.0337
COc1ccc(C2C(C#N)=C(N)Oc3cc4c(cc32)OCO4)cc1 (stereo unspecified)	.	.	/	.	.	.	/	/	/	/	/	/
O=C(NCc1ccc(Cl)cc1)c1n[nH]c([N+](=O)[O-])c1Cl	.	.	.	.	-3.8	.	.	0.0057	?	?	.	.
O=C(NCCc1ccccc1)C(=O)NCC1CCCO1 (stereo unspecified)	.	.	.	.	/	.	.	0.0082	.	.	.	0.0119
Cn1c(SCC(=O)Nc2cccc(C(=O)O)c2)nnc1-c1cc2cc(Br)ccc2o1	.	.	.	.	.	.	/	/	/	/	/	/
O=S(=O)(Nc1nc2ccccc2nc1N1CCN(c2ccccn2)CC1)c1ccc(Cl)cc1	.	.	.	.	-3.1	.	.	.	0.024	.	?	.
Cc1cc2nnc(SCC(=O)Nc3cc(S(=O)(=O)N4CCOCC4)ccc3Cl)n2c2ccccc12	.	.	/	.	-4.7	.	.	?	0.0236	0.00571	0.0131	0.00819
COC(=O)c1cnn(-c2ccccc2)c1/C=N/NC(=S)Nc1ccccc1	.	/	.	/	9.21	.	.	0.0191	.	0.0119	0.0293	.
